Data as given in the EternaBench riboswitch data.

Test system: MS2 coat protein
Assay: apparent Kd, MS2 coat protein; higher = weaker binding; RNA-MaP array; theophylline 2 mM where present
Method in brief: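 Designs on Illumina sequencing-chip clusters, transcribed by stalled E. coli RNA polymerase, were exposed to SNAP-549-labelled MS2 coat protein in doubling steps from 0.7 or 1.5 nM up to 3 µM, without and then with constant ligand. The buffer held 100 mM Tris-HCl pH 7.5, 80 mM KCl, 4 mM MgCl2, BSA, DTT, yeast tRNA and Tween-20. Apparent Kd values are medians of filtered per-cluster binding-curve fits to green signal normalised to red-channel RNA signal and control-cluster median Fmax.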

[1] = designed as: ON switch for theophylline, no ligand
[2] = ligand present: theophylline, designed as: ON switch for theophylline
[3] = designed as: OFF switch for theophylline, no ligand
[4] = ligand present: theophylline, designed as: OFF switch for theophylline

| Sequence | apparent Kd [1] [nM] | apparent Kd [2] [nM] | apparent Kd [3] [nM] | apparent Kd [4] [nM] |
| --- | --- | --- | --- | --- |
| UAUAUAAUAACAGAUACCAGCGUGUUAUAAAACAUGAGGAUCACCCAUGUAGUGAUCAAGCGCCCUUGGCAGCUGGUAUUAUAUA | 72.2 | 146 |  |  |
| UCUUUCUAUGUAGAUACCAGCAUGUUAUAUUUCUAAUGACAUGAGGAUCACCCAUGUAAAUGCCCUUGGCAGCUGCGUUUUCUUU | 16.9 | 13.2 |  |  |
| UGACAUUGCUCAGAUACCAGACGUGAGGAUCACCCACGUGCCAACAUGAGGAUCACCCAUGUCCCUUGGCAGCUGAGCAAUGUCU |  |  | 15.7 | 183 |
| UGCAUCAUAAUCAUGUUGGUGCUAGGUGAUACCAGCAUCGAAAGAUGCCCUUGGCAGCACCAACAUGAGGAUCACCCAUGUAAUA | 114 | 337 |  |  |
| UGGGCAUACAUGAGGAUCACCCAUGUAGAUACCAGCACUAGCCUGUGCCCUUGGCAGCUAACCGGGUCGAGAACUUAGUGCUCCU |  |  | 11.8 | 52.7 |
| UGUUUUGUGAUGGAUACCAGCAGAGAAAACGUUUAUCCUAACAUGAGGAUCACCCAUGUAUGCCCUUGGCAGCUGUUGUGGGAUA |  |  | 29.7 | 34.1 |
| UUACAUGAGGAUCACCCAUGUCAUAAUGAUACCAGAUAGUUGAUGAUCCCUUGGCAGCAUAGUACCUAGACAUGUGAGUCAUAGG | 113 | 132 |  |  |
| UUUGAUAGGACAGAUACCAGCGUGUUGUUGAACAUGAGGAUCACCCAUGUAGUGAUCAGGCGCCCUUGGCAGCUGGUUUGUUAGG | 416 | 347 |  |  |
| UUUUAAGGGAUCGGUGCUGGUAGCAGAGAUACCAGAGUAAUGAUACUCCCUUGGCAGCUCAGUACAUGAGGAUCACCCAUGUUUU |  |  | 17.4 | 25.9 |
